Usually Ki stands for a dissociation constant, usually derived from enzyme kinetics or from competition with a known ligand.

For one test, the target named is Prothrombin (Homo sapiens, UniProt P00734). The experiment in a line: Inhibition of human thrombin using S2238 as substrate measured for 30 mins. Put shortly:
(§1)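 Ki measured against purified human enzymes (APC, FXa, FIXa, plasma kallikrein, thrombin, trypsin) at room temperature (25 °C) and averaged from two experiments.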

The subject of the next test is Plasma. The experiment in a line: Anticoagulant activity in F7-deficient human plasma assessed as concentration required to double prothrombin time. It is filed as functional.
Test [1] addresses Coagulation factor VII/tissue factor (Homo sapiens, UniProt P08709). Kind of test: Inhibition of human recombinant TF/F7a complex using S2288 as substrate preincubated for 15 mins followed by protein addition measured for 60 mins. The test is classed as protein-complex assay. Put shortly: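 Ki measured against recombinant human TF/FVIIa enzyme at room temperature (25 °C) and averaged from two experiments.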

For a further test, the target named is Coagulation factor X (Homo sapiens, UniProt P00742). Kind of test: Inhibition of human F10a using S2222 as substrate measured for 30 mins. Put shortly:
as §1

For the next test, the target named is Coagulation factor IX (Homo sapiens, UniProt P00740). Kind of test: Inhibition of human F9a measured for 30 mins. Put shortly: as §1
Coagulation factor IX, sequence (P00740 47-191 limits assumed): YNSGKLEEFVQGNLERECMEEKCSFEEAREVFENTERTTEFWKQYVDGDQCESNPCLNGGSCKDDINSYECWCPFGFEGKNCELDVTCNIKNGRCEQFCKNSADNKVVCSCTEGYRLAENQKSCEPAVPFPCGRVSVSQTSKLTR
Coagulation factor IX, sequence (P00740 227-461 limits assumed): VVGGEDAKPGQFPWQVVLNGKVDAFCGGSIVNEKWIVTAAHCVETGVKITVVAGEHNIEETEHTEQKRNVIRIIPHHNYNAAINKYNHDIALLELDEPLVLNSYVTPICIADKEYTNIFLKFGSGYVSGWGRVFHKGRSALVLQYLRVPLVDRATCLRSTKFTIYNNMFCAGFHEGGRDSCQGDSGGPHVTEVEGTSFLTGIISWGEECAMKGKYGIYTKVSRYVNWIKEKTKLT
A further test concerns the target Trypsin (Homo sapiens, UniProt P07477+P07478+P35030). Kind of test: Inhibition of human trypsin measured for 30 mins. The test is classed as protein assay. The essentials: as §1
Test [2] has as its target Vitamin K-dependent protein C (Homo sapiens, UniProt P04070). The experiment in a line: Inhibition of human APC measured for 30 mins. The essentials:
as §1

The next test has as its target Kallikrein-1 (Homo sapiens, UniProt P06870). Kind of test: Inhibition of human tissue kallikrein 1 measured for 30 mins. The essentials:
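Purified human tissue kallikrein-1 assayed at 37 °C. Ki averaged from two experiments.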

For another test, the target named is Plasma kallikrein (Homo sapiens, UniProt P03952). The experiment in a line: Inhibition of human plasma kallikrein using S2302 as substrate measured for 30 mins. Put shortly:
as §1

Vitamin K-dependent protein C, sequence (P04070 43-197 limits assumed): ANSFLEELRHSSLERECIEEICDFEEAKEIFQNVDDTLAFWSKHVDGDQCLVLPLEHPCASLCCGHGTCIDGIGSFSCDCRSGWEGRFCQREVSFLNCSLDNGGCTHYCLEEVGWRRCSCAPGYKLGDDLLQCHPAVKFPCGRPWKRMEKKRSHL
Vitamin K-dependent protein C, sequence (P04070 212-461 limits assumed): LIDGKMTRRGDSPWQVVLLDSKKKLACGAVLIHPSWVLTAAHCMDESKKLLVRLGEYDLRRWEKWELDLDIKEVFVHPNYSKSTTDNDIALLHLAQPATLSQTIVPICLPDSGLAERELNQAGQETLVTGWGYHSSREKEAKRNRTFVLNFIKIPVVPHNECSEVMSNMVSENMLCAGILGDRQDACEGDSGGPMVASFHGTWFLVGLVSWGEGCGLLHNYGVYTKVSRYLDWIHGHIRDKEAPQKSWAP
Coagulation factor VII/tissue factor, sequence (P08709 61-212 limits assumed): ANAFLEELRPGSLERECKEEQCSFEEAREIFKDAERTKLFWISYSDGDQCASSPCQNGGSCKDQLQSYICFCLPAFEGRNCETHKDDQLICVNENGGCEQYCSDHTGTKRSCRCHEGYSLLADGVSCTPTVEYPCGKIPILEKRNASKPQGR
Coagulation factor VII/tissue factor, sequence (P08709 213-466 limits assumed): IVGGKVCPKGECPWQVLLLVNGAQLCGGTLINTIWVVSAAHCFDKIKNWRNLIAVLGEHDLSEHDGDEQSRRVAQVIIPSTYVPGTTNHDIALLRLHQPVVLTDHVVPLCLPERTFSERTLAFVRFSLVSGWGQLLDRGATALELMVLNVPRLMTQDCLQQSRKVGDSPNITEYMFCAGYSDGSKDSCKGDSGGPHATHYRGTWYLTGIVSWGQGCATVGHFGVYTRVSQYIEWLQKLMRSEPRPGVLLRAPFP
Coagulation factor VII/tissue factor, sequence (P13726 33-295 partner limits assumed): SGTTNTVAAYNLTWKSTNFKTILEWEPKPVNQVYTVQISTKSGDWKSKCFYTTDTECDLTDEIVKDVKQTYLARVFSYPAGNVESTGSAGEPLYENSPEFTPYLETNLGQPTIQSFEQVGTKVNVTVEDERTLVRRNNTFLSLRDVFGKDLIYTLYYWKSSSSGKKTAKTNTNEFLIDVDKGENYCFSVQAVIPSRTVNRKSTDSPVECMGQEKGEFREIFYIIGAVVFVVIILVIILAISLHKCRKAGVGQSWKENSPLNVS
Coagulation factor X, sequence (P00742 41-179 limits assumed): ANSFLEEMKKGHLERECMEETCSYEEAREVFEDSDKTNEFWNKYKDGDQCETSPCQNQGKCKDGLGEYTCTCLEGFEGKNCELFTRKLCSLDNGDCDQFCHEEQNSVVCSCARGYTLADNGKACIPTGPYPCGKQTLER
Coagulation factor X, sequence (P00742 235-488 limits assumed): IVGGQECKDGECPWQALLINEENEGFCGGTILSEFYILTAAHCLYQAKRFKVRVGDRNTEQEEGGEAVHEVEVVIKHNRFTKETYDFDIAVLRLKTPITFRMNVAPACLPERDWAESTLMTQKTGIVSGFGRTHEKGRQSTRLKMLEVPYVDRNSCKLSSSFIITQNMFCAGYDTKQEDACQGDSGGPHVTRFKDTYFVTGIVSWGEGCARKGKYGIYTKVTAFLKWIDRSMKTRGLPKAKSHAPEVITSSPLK
Plasma kallikrein, sequence (P03952 20-390 limits assumed): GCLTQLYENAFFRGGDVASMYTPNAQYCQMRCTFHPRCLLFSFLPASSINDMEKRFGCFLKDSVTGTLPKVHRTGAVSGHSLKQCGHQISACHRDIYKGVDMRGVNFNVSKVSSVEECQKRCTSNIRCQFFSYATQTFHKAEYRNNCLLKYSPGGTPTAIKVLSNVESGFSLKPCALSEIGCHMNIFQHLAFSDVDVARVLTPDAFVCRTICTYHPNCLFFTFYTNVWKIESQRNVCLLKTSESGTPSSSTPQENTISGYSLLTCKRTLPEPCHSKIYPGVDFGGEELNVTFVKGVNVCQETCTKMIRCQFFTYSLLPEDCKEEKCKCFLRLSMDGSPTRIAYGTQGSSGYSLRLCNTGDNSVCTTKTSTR
Plasma kallikrein, sequence (P03952 391-638 limits assumed): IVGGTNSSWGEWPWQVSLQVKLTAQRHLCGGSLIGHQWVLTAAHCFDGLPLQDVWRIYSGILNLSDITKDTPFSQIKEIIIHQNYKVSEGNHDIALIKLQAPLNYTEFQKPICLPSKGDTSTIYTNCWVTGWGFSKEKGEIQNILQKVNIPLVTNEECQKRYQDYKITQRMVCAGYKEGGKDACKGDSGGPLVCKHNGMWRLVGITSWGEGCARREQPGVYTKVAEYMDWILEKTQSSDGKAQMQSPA
Kallikrein-1, sequence (P06870 whole entry): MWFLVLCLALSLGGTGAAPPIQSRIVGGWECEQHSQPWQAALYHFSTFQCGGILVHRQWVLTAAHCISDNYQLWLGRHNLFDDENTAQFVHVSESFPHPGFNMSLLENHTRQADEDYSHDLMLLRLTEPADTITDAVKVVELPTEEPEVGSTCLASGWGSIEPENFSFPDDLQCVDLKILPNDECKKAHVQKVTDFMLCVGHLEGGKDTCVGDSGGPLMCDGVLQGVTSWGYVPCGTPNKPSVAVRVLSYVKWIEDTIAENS

For the compound `Nc1nccc2cc(N[C@H]3C(=O)NCc4cccc(c4)NC(=O)CCCc4ccc3cc4)ccc12`, the Ki on Prothrombin was greater than 13000 nM; in [1], 400 nM; on Coagulation factor X, greater than 9000 nM; at Coagulation factor IX, greater than 35000 nM; on Trypsin, greater than 6000 nM; in test [2], 2800 nM. For the same compound, the Ki on Kallikrein-1 was 18 nM; on Plasma kallikrein, greater than 6000 nM. Further, the 2PT with Plasma is 26 µM.
As to `CC(C)(C)S(=O)(=O)c1ccc2cc1CNC(=O)C(Nc1ccc3c(N)nccc3c1)c1ccc(cc1)CCCC(=O)N2` (racemic), the Ki at Prothrombin was greater than 13000 nM; in test [1], 30 nM; on Coagulation factor X it was 4800 nM; at Coagulation factor IX, greater than 35000 nM; at Trypsin, greater than 6000 nM; in [2] it was 14000 nM. The figures for the inhibition constant Ki on Kallikrein-1 and on Plasma kallikrein were 22 nM and greater than 6000 nM, respectively. In addition, in the test with Plasma, the 2PT was found to be 8.6 µM.
With `Nc1nccc2cc(NC(C(=O)NCc3ccccc3)c3ccccc3)ccc12` (stereo not drawn), in [1], the Ki stood at 54000 nM.
`CCS(=O)(=O)c1ccc2cc1CNC(=O)[C@H](Nc1ccc(C(=N)N)cc1)c1ccc(cc1)CCCC(=O)N2`: the Ki turned out to be 180 nM at Prothrombin; 0.7 nM in test [1]; 5500 nM on Coagulation factor X; 34000 nM at Coagulation factor IX; 58 nM on Trypsin; 41 nM in test [2]. For the same compound, the results for the Ki on Kallikrein-1 and at Plasma kallikrein were 1900 nM and 50 nM, respectively. Also, the 2PT with Plasma turned out to be 0.42 µM.
In the case of `CC(=O)Nc1cccc(CNC(=O)C(Nc2ccc3c(N)nccc3c2)c2ccccc2)c1` (stereo not drawn), in [1], the Ki is 10000 nM.
Regarding `CC(=O)Nc1ccc(S(=O)(=O)C(C)C)c([C@H]2CCCN2C(=O)[C@H](Nc2ccc3c(N)nccc3c2)c2ccccc2)c1`, the 2PT in the test on Plasma came out at 12 µM. In test [1], the inhibition constant Ki was found to be 8 nM.
For `Nc1nccc2cc(NC3C(=O)NCc4cccc(c4)NC(=O)CCc4ccc3cc4)ccc12` (stereo not drawn), the Ki in [1] came to 4600 nM.
`CCS(=O)(=O)c1ccc2cc1CNC(=O)[C@H](Nc1ccc3c(N)nccc3c1)c1ccc(c(C)c1)CCCC(=O)N2`: the Ki on Prothrombin stood at 6700 nM; in test [1] it was 1.6 nM; on Coagulation factor X it was 1000 nM; on Coagulation factor IX, 16000 nM; at Trypsin, 2700 nM; in [2] it was 830 nM. Besides, the values for the Ki on Kallikrein-1 and at Plasma kallikrein were 100 nM and 1700 nM, respectively. For the same compound, the 2PT with Plasma was found to be 1.2 µM.
With `Nc1nccc2cc(NC3C(=O)NCc4cccc(c4)NC(=O)CCCc4ccc3cc4)ccc12` (stereo not drawn), the Ki in [1] was 920 nM.
On the same count and under the same terms, the value for `Nc1nccc2cc(NC3C(=O)NCc4cccc(c4)NC(=O)CCCCc4ccc3cc4)ccc12` (stereo not drawn) was 6100 nM; that for `Nc1nccc2cc(N[C@@H]3C(=O)NCc4cccc(c4)NC(=O)CCCc4ccc3cc4)ccc12` was greater than 18000 nM.
On the same count and under the same terms, in the case of `Nc1nccc2cc(NC3C(=O)NCc4cccc(c4)NC(=O)CCCOc4ccc3cc4)ccc12` (stereo not drawn) it was 4600 nM.
Take `CC(C)S(=O)(=O)c1ccc2cc1CNC(=O)[C@H](Nc1ccc3c(N)nccc3c1)c1ccc(cc1)CCCC(=O)N2`: the Ki at Prothrombin was 4000 nM; in test [1], 5.2 nM; on Coagulation factor X, 3300 nM; on Coagulation factor IX, greater than 35000 nM; at Trypsin, 3000 nM; in test [2] it was 1800 nM. For the same compound, the figures for the Ki at Kallikrein-1 and on Plasma kallikrein were 100 nM and 3600 nM, respectively. The 2PT with Plasma came out at 1.4 µM.
`CCS(=O)(=O)c1ccc2cc1CNC(=O)[C@H](Nc1ccc3c(N)nccc3c1)c1ccc(cc1)CCCC(=O)N2`: the Ki was 5800 nM at Prothrombin; 8 nM in test [1]; 3200 nM on Coagulation factor X; greater than 35000 nM at Coagulation factor IX; 3600 nM on Trypsin; 1300 nM in test [2]. Besides, the Ki on Kallikrein-1 stood at 100 nM; at Plasma kallikrein, 4600 nM. Also, the 2PT with Plasma is 1.6 µM.
